In PubChem BioAssay AID617 (SRMLSC, 2007):

test system: E. coli BW25113 ΔtolC growth inhibition, OD615; assay: growth inhibitors of E. coli tolC mutant, dose response, strain BW25113 ΔtolC::kan (AID 617)
Summary of the method: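 Test system: E. coli BW25113 ΔtolC::kan bacteria / Buffer or medium: kanamycin-containing LB broth, 50 µg/mL / Compound: serial dilution series of compound / Incubation: bacterial growth with compound for 20 h, 37 °C / Measured by: OD615 / Read-out basis: growth-inhibition IC50 from four-parameter logistic curve, bounds set to 0% and 100%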

| Structure (SMILES) | IC50 [µM] |
| --- | --- |
| Fc1ccc(CNc2nc(-c3ccco3)cc(C(F)(F)F)n2)cc1 | 13.9 |
| CC1CCC2C(C1)c1sc(=O)[nH]c1SC2(C)C (stereo not given) | 7.77 |
| COc1ccccc1OCC(=O)N(Cc1nc(-c2ccccc2)no1)C1CCCCC1 | 12.7 |
| CCOc1ccc(C(=O)C2CCN(CC(=O)Nc3ccccc3N3CCOCC3)CC2)cc1 | 15.6 |
| Cc1cc(-c2nnc3n2N=C(c2ccc(-c4ccccc4)cc2)CS3)n[nH]1 | 9.55 |
| Cc1nc2ccc(C(C(F)(F)F)(C(F)(F)F)C(F)(F)F)cc2[nH]1 | 33.4 |
| N#Cc1c(/N=C/c2ccco2)oc(-c2ccccc2)c1-c1ccccc1 | 6.78 |
| O=C1CC(O)(C(F)(F)F)Oc2c1ccc1ccccc21 (stereo not given) | 1.19 |
| Cc1ccccc1Cn1nc(C)c(NC(=O)c2noc3c2CCc2ccccc2-3)c1C | 12.1 |
| Cc1ccc(O)c(C(=O)CC(=O)c2cccc(F)c2)c1 | 11.6 |
| CCOc1ccccc1N1CCN(Cc2ccc(Br)s2)CC1 | 26.6 |
| COc1ccccc1N1CCN(c2nc(C)nc3c2oc2ccccc23)CC1 | 11.4 |
| c1csc(-c2nc3nc4ccccc4nc3n2Cc2ccc3c(c2)OCO3)c1 | 9.62 |
| Cc1cc(C)n(-c2nc(SCC(=O)N3CCCC3)c3c4c(sc3n2)CCCC4)n1 | 23.9 |
| COc1ccc(C2(O)CC3CCC(C2)N3c2nc(C)cc(C)c2C#N)cc1 (stereo not given) | 24.6 |
| O=S(=O)(Nc1nc2ccccc2nc1N1CCN(c2ccccn2)CC1)c1ccc(Cl)cc1 | 3.16 |
| O=C1[C@H]2[C@@H](C(=O)N1c1cc(Cl)cc(Cl)c1)[C@]1(C(=O)Nc3ccccc31)N1CCC[C@@H]21 | 10.1 |
| O=C(Nc1ccccc1N1CCCCC1)c1cccs1 | 12.8 |
| Cc1ccnc(N2CCC(C(=O)Nc3cccc(C(F)(F)F)c3)CC2)n1 | 82.2 |
| Cc1cccc2cc(C(c3nnnn3CC3CCCO3)N3CCc4ccccc4C3)c(=O)[nH]c12 (stereo not given) | 35.4 |
| Clc1ccc(Nc2nc(-c3cccs3)cs2)nc1 | 80.2 |
| Cc1ccc(NC(=O)c2ccccc2O)cc1 | 16 |
| COc1ccc(C(=O)Nc2nc(-c3cccs3)cs2)cc1 | 8.14 |
| O=C(CSc1ncc(-c2ccc(F)cc2)n1Cc1ccco1)Nc1ccc2c(c1)OCO2 | 7.29 |
| O=C(Nc1nnc(-c2cccs2)o1)c1cccc(Oc2ccccc2)c1 | 0.17 |
| Cc1cc(C)n(-c2nc3ccccc3nc2N2CCCCCC2)n1 | 18.4 |
| COc1ccc(-n2c(Cc3cccn3C)nnc2SCC(=O)Nc2ccc(C)c(Cl)c2)cc1 | 14.4 |

| Structure (SMILES) | IC50 [µM] |
| --- | --- |
| COc1ccccc1N1CCN(Cc2nc(N)nc(Nc3ccc(C)c(Cl)c3)n2)CC1 | 9.02 |
| O=C(C1CCCCC1)N1CCC(c2nc3c(nnn3Cc3c(F)cccc3Cl)c(=O)[nH]2)CC1 | 18.2 |
| COC(=O)C1=C(C)N(C)C(C)=C(C(=O)OC)C1c1ccc(F)c(Br)c1 | 20 |
| c1ccc2c(c1)oc1c(N3CCN(Cc4ccc5c(c4)OCO5)CC3)ncnc12 | 10.9 |
| Oc1c(CN2CCN(c3ccccn3)CC2)cc(Cl)c2cccnc12 | 11.4 |
| CCOc1cccc(NC(=O)C2CC(=O)N(C)C(=Nc3cccc(F)c3)S2)c1 (stereo not given) | 15.1 |
| COc1cc2ccccc2cc1C(=O)Nc1ccc(S(=O)(=O)Nc2cc(C)on2)cc1 | 10.7 |
| c1ccc(CSc2nnc(-c3cccs3)n2Cc2ccco2)cc1 | 13.2 |
| CCNc1nc(NC(C)C)nc(N(C#N)Cc2ccccc2)n1 | 18.1 |
| CCOc1ccc(NS(=O)(=O)c2ccc3[nH]cc(C(=O)NC(C)CC)c(=O)c3c2)cc1 (stereo not given) | 11.1 |
| O=C(Cn1c(C(=O)NCc2ccco2)cc2sccc21)c1ccccc1 | 24.6 |
| Cc1cccc(OCCn2c(NC(=O)c3ccco3)nc3ccccc32)c1 | 11 |
| Cc1ccc(Cl)cc1NC(=O)CC(O)(C(F)(F)F)C(F)(F)F | 3.77 |
| COc1ccc2nc(N3CCC(C)CC3)c(C#N)cc2c1 | 28.9 |
| Cc1ccc(S(=O)(=O)N(Cc2ccccc2)Cc2ccco2)cc1 | 10.8 |
| OCCN1CCN(c2nc(-c3ccccc3)c3cc(Cl)ccc3n2)CC1 | 60.6 |
| O=C(Nc1nnc(C2CC2)s1)c1cc(-c2ccccc2)nn1-c1ccccc1 | 6.41 |
| CCOC(=O)Nc1ccc2c(c1)N(C(=O)N1CCN(C)CC1)c1ccccc1S2 | 36.9 |
| COC(=O)C1=C(N)Oc2cc(C)n(Cc3ccco3)c(=O)c2C1c1cccc(Cl)c1 (stereo not given) | 26.5 |
| CC(C)(C)N1C(=O)Cc2c1nc(N)c1c(N)nc(N3CCCCC3CO)c(C#N)c21 (stereo not given) | 6.59 |
| C=CCOC(=O)C(C#N)c1nc2ccccc2nc1N1CCN(Cc2ccccc2)CC1 (stereo not given) | 17.2 |
| CC1CCc2cc(F)ccc2N1C(=O)c1cc2nc(-c3ccco3)cc(C(F)(F)F)n2n1 (stereo not given) | 11.2 |
| Cc1cccc(N2CCN(C(=O)C34CC5CC(CC(C5)C3)C4)CC2)c1C | 19.6 |
| COc1cc(/C=C(/C#N)c2ccc(F)cc2)ccc1OCc1ccc(C(=O)O)o1 | 4.94 |
| O=C(CCC1CCCC1)c1c(O)c2ccccc2oc1=O | 0.96 |
| CCOc1cc(C)c(Cl)cc1S(=O)(=O)n1nnc2ccccc21 | 11.6 |
| CCn1c2ccccc2c2cc(NC(=O)c3ccco3)ccc21 | 8.97 |

| Structure (SMILES) | IC50 [µM] |
| --- | --- |
| CCOC(=O)Cc1c(C)nc2c(-c3ccc(Cl)cc3)c[nH]n2c1=O | 2.11 |
| COc1ccc(CCN2C(=O)c3[nH]nc(-c4ccccc4O)c3C2c2ccc(C)cc2)cc1OC (stereo not given) | 13.8 |
| CCN(c1ccccc1)S(=O)(=O)c1ccc(C(=O)Nc2nnc(COC)o2)cc1 | 3.23 |
| Cc1ccc(CN2CCSc3ccc(C(=O)N4CCN(c5ncccn5)CC4)cc32)cc1 | 17 |
| CCOC(=O)N1CCC(Nc2nc3ccccc3nc2NS(=O)(=O)c2ccc(Cl)cc2)CC1 | 5.49 |
| Cc1ccc(S(=O)(=O)NCCSc2nnnn2-c2cc(C)ccc2C)cc1 | 13.4 |
| Cc1cc(N2CCN(C(c3ccccc3)c3ccccc3)CC2)n2ncnc2n1 | 26.6 |
| COC(=O)c1[nH]c2ccc(C)cc2c1NS(=O)(=O)c1ccc(F)cc1 | 6.58 |
| Cc1cccc(Nc2nc(-c3ccccn3)cs2)n1 | 0.68 |
| O=c1c2c(nc3c(-c4cccc5ccccc45)c[nH]n13)CCC2 | 7 |
| CCOC(=O)C1CCN(C(c2cccnc2)c2c(NC(=O)c3ccco3)sc(C)c2C)CC1 (stereo not given) | 13.6 |
| CC1CN(c2oc(COc3ccc(Cl)cc3Cl)nc2C#N)CC(C)O1 (stereo not given) | 10.3 |
| O=C(c1cccc(F)c1)N1CCN(C(=O)c2cc(-c3ccc(Cl)cc3Cl)on2)CC1 | 9.75 |
| Cc1ccc(C2CC(c3cccc(Br)c3)Nc3nnnn32)cc1 (stereo not given) | 13 |
| Cc1ccccc1-c1nc(CN2CCC(C(=O)NCCC3=CCCCC3)CC2)c(C)o1 | 13.9 |
| CCOC(=O)c1cnc(-n2nc(C)cc2C)nc1NC1CCCCC1 | 0.54 |
| N=c1n(CCN2CCOCC2)c2ccccc2n1CC(=O)c1ccc(Cl)c(Cl)c1 | 27.1 |
| CCOC(=O)N1CCN(S(=O)(=O)c2ccc(OCC)c3ccccc23)CC1 | 14.2 |
| O=c1n(Cc2ccccc2)c2cc(Cl)cnc2n1Cc1ccccc1 | 10.2 |
| Cc1ccc2c(c1)c1c(n2CC(O)Cn2c(C)nc3ccccc32)/C(=N\O)CCC1 (stereo not given) | 26.1 |
| CCS(=O)(=O)n1nc(-c2ccccc2)nc1SCc1ccccc1 | 15.7 |
| COc1ccc(Cl)cc1N(C)C(=O)CCc1nc(-c2ccc(C)cc2)no1 | 15.2 |
| CC(C)(C)n1c(O)c(C=Nc2ccc3c(c2)CCC3)c(=O)[nH]c1=O | 12.8 |
| Cc1cc(=O)[nH]c(-n2nc(C)cc2C)n1 | 6.56 |
| CC(C)Cn1c(=O)c(C(=O)Nc2cnccn2)c(O)c2ccccc21 | 14 |
| COC(=O)c1ccc(Oc2nc(N3CCCCC3)nc(N3CCOCC3)n2)cc1 | 20.3 |
